System: Rattus norvegicus
Test: Toxicity in Sprague-Dawley rat assessed as incidence of mortality at 1 mg/kg, iv after 10 hrs
Assay type: organism-based
Set-up: dose 1 mg/kg, route intravenous
Conditions: in vivo; call rule not given here
Outline: (§1)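 Male SD rats dosed once at 1.0 mg/kg, iv bolus or intragastric, during the PK study. Dosing solution 0.5 mg/mL in 1% ethanol, 1% Tween80, 98% buffered saline. Animals observed for death and toxic reactions over 10 h. n = 4 per PK group.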

SMILES | Activity
CC(C)C[C@H](NC(=O)[C@H](Cc1ccccc1)NC(=O)c1cnccn1)B(O)O [BORTEZOMIB] | Toxic

System: BXPC-3
Test: Cytotoxicity against human BxPC3 cells after 72 hrs by MTT assay
Assay type: functional, cell-based
Conditions: BXPC-3, 72 h
Outline: (§2)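 MTT growth assay: 3000 cells per well seeded, after 24 h exposed to 10 drug concentrations for 72 h, then MTT (5 mg/mL stock) 4 h at 37 °C. Formazan dissolved in DMSO, absorbance at 540 nm. Points in triplicate; IC50 is mean of at least three independent determinations. Cells grown at 37 °C, 5% CO2 with FBS.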

SMILES | IC50 [nM]
CC(C)C[C@H](NC(=O)[C@H](Cc1ccccc1)NC(=O)c1cnccn1)B(O)O [BORTEZOMIB] | 19.4

System: not listed separately
Test: Mean residence time (0-t) in Sprague-Dawley rat at 1 mg/kg, iv
Assay type: ADME, organism-based
Set-up: dose 1 mg/kg, route intravenous
Conditions: in vivo
Outline: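 Male SD rats given single 1.0 mg/kg iv bolus of solution (0.5 mg/mL) in 1% ethanol, 1% Tween80, 98% buffered saline. Heparinized blood samples (n = 4) centrifuged 4000 rpm, 5 min, 4 °C; plasma concentrations used to derive PK parameters.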

SMILES | MRT last [h]
CC(C)C[C@H](NC(=O)[C@H](Cc1ccccc1)NC(=O)c1cnccn1)B(O)O [BORTEZOMIB] | 1.4

System: SW480
Test: Cytotoxicity against human SW480 cells after 72 hrs by MTT assay
Assay type: functional, cell-based
Conditions: SW480, 72 h
Outline: as §2

SMILES | IC50 [nM]
CC(C)C[C@H](NC(=O)[C@H](Cc1ccccc1)NC(=O)c1cnccn1)B(O)O [BORTEZOMIB] | 12.3

System: not listed separately
Test: Mean residence time (0-t) in Sprague-Dawley rat at 1 mg/kg, ig
Assay type: ADME, organism-based
Set-up: dose 1 mg/kg, route intragastric
Conditions: in vivo, po
Outline: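 Male SD rats dosed intragastrically at 1.0 mg/kg from 0.5 mg/mL solution in 1% ethanol, 1% Tween80, 98% buffered saline. Heparinized blood (n = 4) centrifuged 4000 rpm, 5 min, 4 °C; plasma lower limit of detection 5 ng/mL.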

SMILES | MRT last [h]
CC(C)C[C@H](NC(=O)[C@H](Cc1ccccc1)NC(=O)c1cnccn1)B(O)O [BORTEZOMIB] | 7.69

System: HL-60
Test: Cytotoxicity against human HL60 cells after 72 hrs by MTT assay
Assay type: functional, cell-based
Conditions: HL-60, 72 h
Outline: as §2

SMILES | IC50 [nM]
CC(C)C[C@H](NC(=O)[C@H](Cc1ccccc1)NC(=O)c1cnccn1)B(O)O [BORTEZOMIB] | 3.5

System: not listed separately
Test: Inhibition of human 20S proteasome chymotrypsin-like activity by fluorimetric assay
Conditions: not given
Outline: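 Human 20S proteasome preincubated with test compound, then Suc-Leu-Leu-Val-Tyr-AMC hydrolysis monitored 1 h at 37 °C by fluorescence (excitation 360 nm, 465 nm). Buffer pH 7.5: 20 mM Tris, 1 mM DTT, 10% glycerol, 0.02% (w/v) SDS; DMSO 3% (v/v) final. IC50 from five concentrations, each in duplicate; bortezomib standard.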

IC50 | SMILES
Not Active | CC(C)C[C@H](NC(=O)CC(NC(=O)C(=O)OC(C)(C)C)c1cccc(Cl)c1)B(O)O (some centres not stated)
Not Active | CC(C)C[C@H](NC(=O)CC(NC(=O)C(=O)OC(C)(C)C)c1cccc(F)c1)B(O)O (some centres not stated)
Not Active | COc1cccc(C(CC(=O)N[C@@H](CC(C)C)B(O)O)NC(=O)C(=O)OC(C)(C)C)c1 (some centres not stated)
Not Active | CC(C)C[C@H](NC(=O)CC(NC(=O)c1ccccc1)c1ccccc1[N+](=O)[O-])B(O)O (some centres not stated)
Not Active | CC(C)C[C@H](NC(=O)CC(NC(=O)c1cccnc1)c1cccc(F)c1)B(O)O (some centres not stated)
Not Active | CC(C)C[C@H](NC(=O)CC(NC(=O)c1cccnc1)c1ccccc1Cl)B(O)O (some centres not stated)
Not Active | CC(C)C[C@H](NC(=O)CC(NC(=O)c1cccnc1)c1ccccc1[N+](=O)[O-])B(O)O (some centres not stated)
Not Active | Cc1ccccc1C[C@H](NC(=O)CC(NC(=O)c1ccccc1)c1cccc(F)c1)B(O)O (some centres not stated)
Not Active | O=C(CC(NC(=O)c1ccccc1)c1cccc(F)c1)N[C@@H](CC1CCCCC1)B(O)O (some centres not stated)
Not Active | Cc1ccccc1C[C@H](NC(=O)CC(NC(=O)c1ccccc1)c1cccc(Cl)c1)B(O)O (some centres not stated)
Not Active | Cc1cccc(C[C@H](NC(=O)CC(NC(=O)c2ccccc2)c2cccc(Cl)c2)B(O)O)c1 (some centres not stated)
Not Active | O=C(CC(NC(=O)c1ccccc1)c1cccc(Cl)c1)N[C@@H](Cc1cccc(F)c1)B(O)O (some centres not stated)
Not Active | O=C(CC(NC(=O)c1ccccc1)c1cccc(Cl)c1)N[C@@H](CC1CCCCC1)B(O)O (some centres not stated)
Not Active | O=C(CC(NC(=O)c1cccnc1)c1cccc(Cl)c1)N[C@@H](CC1CCCCC1)B(O)O (some centres not stated)
Not Active | COc1cccc(C(CC(=O)N[C@@H](Cc2ccccc2C)B(O)O)NC(=O)c2cccnc2)c1 (some centres not stated)
Not Active | CC(=O)NC(CC(=O)N[C@@H](CC(C)C)B(O)O)c1cccc(Cl)c1 (some centres not stated)
Not Active | COc1cccc(C(CC(=O)N[C@@H](CC(C)C)B(O)O)NC(C)=O)c1 (some centres not stated)
Not Active | CC(=O)NC(CC(=O)N[C@@H](CC(C)C)B(O)O)c1cccc(F)c1 (some centres not stated)

Same assay, conditions: read-out: IC50

IC50 [nM] | SMILES
269 | CC(C)C[C@H](NC(=O)CC(NC(=O)c1cnccn1)c1cccc(F)c1)B(O)O (some centres not stated)
33.1 | CC(C)C[C@H](NC(=O)CC(NC(=O)C1CCCCC1)c1cccc(F)c1)B(O)O (some centres not stated)
38.9 | CC(C)C[C@H](NC(=O)CC(NC(=O)c1ccccc1)c1ccccc1F)B(O)O (some centres not stated)
19 | CC(C)C[C@H](NC(=O)CC(NC(=O)c1ccccc1)c1cccc(F)c1)B(O)O (some centres not stated)
34.6 | CC(C)C[C@H](NC(=O)CC(NC(=O)c1ccccc1)c1ccc(F)cc1)B(O)O (some centres not stated)
89.1 | CC(C)C[C@H](NC(=O)CC(NC(=O)c1ccccc1)c1ccccc1Cl)B(O)O (some centres not stated)
16.5 | CC(C)C[C@H](NC(=O)CC(NC(=O)c1ccccc1)c1cccc(Cl)c1)B(O)O (some centres not stated)
224 | COc1ccccc1C(CC(=O)N[C@@H](CC(C)C)B(O)O)NC(=O)c1ccccc1 (some centres not stated)
46.7 | COc1cccc(C(CC(=O)N[C@@H](CC(C)C)B(O)O)NC(=O)c2ccccc2)c1 (some centres not stated)
42.6 | CC(C)C[C@H](NC(=O)CC(NC(=O)c1ccccc1)c1cccc([N+](=O)[O-])c1)B(O)O (some centres not stated)
35.4 | CC(C)C[C@H](NC(=O)CC(NC(=O)c1ccccc1)c1ccc([N+](=O)[O-])cc1)B(O)O (some centres not stated)
1250 | Cc1ccccc1C(CC(=O)N[C@@H](CC(C)C)B(O)O)NC(=O)c1ccccc1 (some centres not stated)
50.1 | Cc1cccc(C(CC(=O)N[C@@H](CC(C)C)B(O)O)NC(=O)c2ccccc2)c1 (some centres not stated)
1100 | CC(C)C[C@H](NC(=O)CC(NC(=O)c1cccnc1)c1ccccc1F)B(O)O (some centres not stated)
590 | CC(C)C[C@H](NC(=O)CC(NC(=O)c1cccnc1)c1ccc(F)cc1)B(O)O (some centres not stated)
22.9 | CC(C)C[C@H](NC(=O)CC(NC(=O)c1cccnc1)c1cccc(Cl)c1)B(O)O (some centres not stated)

SMILES | IC50 [nM]
CC(C)C[C@H](NC(=O)[C@H](Cc1ccccc1)NC(=O)c1cnccn1)B(O)O [BORTEZOMIB] | 1.54

System: PC-3
Test: Cytotoxicity against human PC3 cells after 72 hrs by MTT assay
Assay type: functional, cell-based
Conditions: PC-3, 72 h
Outline: as §2

SMILES | IC50 [nM]
CC(C)C[C@H](NC(=O)[C@H](Cc1ccccc1)NC(=O)c1cnccn1)B(O)O [BORTEZOMIB] | 8.3

System: not listed separately
Test: Cytotoxicity against human RPMI18226 cells after 72 hrs by MTT assay
Assay type: functional, cell-based
Conditions: RPMI18226, 72 h
Outline: as §2

SMILES | IC50 [nM]
CC(C)C[C@H](NC(=O)[C@H](Cc1ccccc1)NC(=O)c1cnccn1)B(O)O [BORTEZOMIB] | 3.5

System: A549
Test: Cytotoxicity against human A549 cells after 72 hrs by MTT assay
Assay type: functional, cell-based
Conditions: A549, 72 h
Outline: as §2

SMILES | IC50 [nM]
CC(C)C[C@H](NC(=O)[C@H](Cc1ccccc1)NC(=O)c1cnccn1)B(O)O [BORTEZOMIB] | 13.9

System: HepG2
Test: Cytotoxicity against human HepG2 cells after 72 hrs by MTT assay
Assay type: functional, cell-based
Conditions: HepG2, 72 h
Outline: as §2

SMILES | IC50 [nM]
CC(C)C[C@H](NC(=O)[C@H](Cc1ccccc1)NC(=O)c1cnccn1)B(O)O [BORTEZOMIB] | 25.2

System: SK-OV-3
Test: Cytotoxicity against human SKOV3 cells after 72 hrs by MTT assay
Assay type: functional, cell-based
Conditions: SK-OV-3, 72 h
Outline: as §2

SMILES | IC50 [nM]
CC(C)C[C@H](NC(=O)[C@H](Cc1ccccc1)NC(=O)c1cnccn1)B(O)O [BORTEZOMIB] | 66.8

System: Rattus norvegicus
Test: Toxicity in Sprague-Dawley rat assessed as incidence of mortality at 1 mg/kg, ig after 10 hrs
Assay type: organism-based
Set-up: dose 1 mg/kg, route intragastric
Conditions: in vivo, po
Outline: as §1

SMILES | Activity
CC(C)C[C@H](NC(=O)[C@H](Cc1ccccc1)NC(=O)c1cnccn1)B(O)O [BORTEZOMIB] | Toxic
